# Measurements published in ChEMBL document CHEMBL4387709, “Discovery of Quinoline Analogues as Potent Antivirals against Enterovirus D68 (EV-D68)” (J Med Chem, 2019).
# Active and inactive are the calls of the source. No cut-off for these calls is given here.
# How the values were obtained:
# enterovirus D68 [1] = test: Antiviral activity against Enterovirus D68 US/MO/14-18949 infected in human RD cells assessed as inhibition of virus-induced cytopathic effect incubated for 5 mins under shaking condition and measured after 3 days by neutral red dye-based photometric method; assay type: functional, organism-based; conditions: Enterovirus D, US/MO/14-18949, RD
# How it was run: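 RD cells seeded one day ahead to ~90% confluence, PBS (Mg/Ca) wash, infected at ~MOI 0.01 with EV-D68 in DMEM/2% FBS/30 mM MgCl2 at 33 °C, 5% CO2. Compounds and 1% P/S added after 1 h. Plates shaken ~5 min, held 3 days, viable cells stained with neutral red (66 µg/ml), A540 read. EC50 from dose-response fits, triplicates.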
# RD = test: Inhibition of 2C protein in Enterovirus D68 US/KY/14-18953 infected in human RD cells assessed as reduction of VP1 expression at 1 uM measured at 9 hrs post infection by Western blot analysis; assay type: cell-based
# How it was run: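 Equal protein separated and blotted to PVDF. Probed with rabbit anti-VP1 and mouse anti-GAPDH (1:3,000), HRP secondary, chemiluminescent detection. Mean of two independent experiments ± SD.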
# enterovirus D68 [2] = test: Antiviral activity against Enterovirus D68 US/KY/14-18953 infected in human A172 cells assessed as inhibition of virus-induced cytopathic effect incubated for 5 mins under shaking condition and measured after 3 days by neutral red dye-based photometric method; assay type: functional, organism-based; conditions: Enterovirus D, US/KY/14-18953, A 172
# How it was run: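 A172 cells (DMEM, 10% FBS) grown ~90% confluent, infected with EV-D68 at ~MOI 0.3 in DMEM/2% FBS/30 mM MgCl2 and kept at 33 °C. P/S and compounds added 1 h later. Brief orbital shaking, then 3-day incubation. Neutral red staining with 540 nm absorbance. EC50 from best-fit dose-response curves in triplicate.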
# HeLa = test: Cytotoxicity against human HeLa cells after 3 days by neutral red dye-based photometric method; assay type: cell-based; conditions: 72 h
# How it was run: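 Uninfected cells run as in the CPE assay (33 °C, 3 days, same media) with compound. Viability by neutral red staining and 540 nm absorbance. CC50 from dose-response curves, triplicate experiments.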
# [3] = Selectivity index, ratio of CC50 for human SH-SY5Y cells to EC50 for Enterovirus D68 US/MO/14-18947 infected in human SH-SY5Y cells; assay type: toxicity, cell-based; conditions: read-out: Ratio CC50/EC50
# How it was run: (§1)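 SH-SY5Y cells grown in 50% DMEM/50% F-12 with 10% FBS and 1% P/S to about 90% confluency, then infected at MOI about 1 in DMEM with 2% FBS and 30 mM MgCl2 at 33 °C. Compounds were added after 1 h. Neutral red staining was read at 540 nm after 3 days. CC50 came from uninfected cells under the same conditions. Values were triplicate dose-response fits, and SI = CC50/EC50.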
# [4] = Selectivity index, ratio of CC50 for human SH-SY5Y cells to EC50 for Enterovirus D68 US/KY/14-18953 infected in human SH-SY5Y cells; assay type: toxicity, cell-based; conditions: read-out: Ratio CC50/EC50; how it was run: as §1
# Influenza B virus = test: Antiviral activity against Influenza B virus (B/Brisbane/60/2008) at 10 uM after 2 days by plaque assay; assay type: functional, organism-based
structure (smiles),measurement,setting,value
O=C(NCCN1CCCC1)c1cc(-c2cccs2)nc2ccccc12,EC50,enterovirus D68 [1],50 nM
same,inhibition,RD,Active
same,EC50,enterovirus D68 [2],50 nM
same,CC50,HeLa,41700 nM
same,selectivity ratio,[3],4660
same,selectivity ratio,[4],933
same,Activity,Influenza B virus,inactive
